# Pf Dd2 growth = blocks growth of Plasmodium falciparum Dd2 parasites | P. falciparum Dd2 growth, SYBR Green, 72 h; hits give low values | AID 1159554 | 94,000 compounds, 2.3% hits | activity change, % at 10 µM; in the data active = activity change below about -80%; inconclusive = no clear call, values can overlap the other calls
# IDH1 R132H inh = IDH1 R132H (human) inhibition | AID 624101 | 70,000 compounds, 0.18% hits | O75874 | inhibition, % at 10 µM | IDH1 R132H reductase, diaphorase/resazurin fluorescence, 60 min; in the data active = inhibition above about 34%; inconclusive = no clear call, values can overlap the other calls; inactive = below about 11%;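 note: 0% = DMSO and 100% = no enzyme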
# GASC1 inh = blocks human GASC-1 (KDM4C) demethylase activity; 96,000 compounds, 0.15% hits; inhibition, % at 12.5 µM; AID 720574; GST-KDM4C 2-372, H3K9me3 peptide, LANCE TR-FRET;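 active = mean replicate inhibition above about 25%, with at least 55% of replicates also reaching it, limit read from the data, passing the limit was not always enough; inconclusive = only one of those two conditions met; inactive = neither condition met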
# Target sequence (Q9H3R0 2-372 limits assumed): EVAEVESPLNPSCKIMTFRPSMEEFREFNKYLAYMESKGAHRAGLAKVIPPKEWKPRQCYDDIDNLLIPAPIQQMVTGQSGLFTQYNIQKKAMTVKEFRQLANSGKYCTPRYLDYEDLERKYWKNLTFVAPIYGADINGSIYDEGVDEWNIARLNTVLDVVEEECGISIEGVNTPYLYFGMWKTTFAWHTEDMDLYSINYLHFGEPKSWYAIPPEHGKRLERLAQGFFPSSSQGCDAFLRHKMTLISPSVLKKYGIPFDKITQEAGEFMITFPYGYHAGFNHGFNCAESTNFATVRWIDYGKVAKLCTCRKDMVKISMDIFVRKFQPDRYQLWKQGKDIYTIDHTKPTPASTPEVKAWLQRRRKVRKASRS
#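 Material: N-terminal GST-fused human GASC-1 (KDM4C) fragment, residues 2-372. Input: 10 nM enzyme. Incubation: enzyme reaction 30 min, then detection 60 min, both room temperature. Doses: one test concentration per compound. Read-out basis: inhibition from TR-FRET ratio decrease. Detection: LANCE TR-FRET, excitation 340 nm, emissions 618 and 671 nm.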
# Numbers without * were called inactive; u = inconclusive; x = no result shown. This excerpt belongs to a sample that is enriched for hits.
SMILES,Pf Dd2 growth,IDH1 R132H inh,GASC1 inh
CCCC#Cc1cnc2c(c1)C(=O)N([C@@H](C)CO)C[C@H](C)[C@H](CN(C)C(=O)Nc1cccc(F)c1)O2,-88.1*,-2.7,2.9
CC(C)NC(=O)Nc1ccc2c(c1)C(=O)N([C@H](C)CO)C[C@H](C)[C@H](CN(C)Cc1ccc(Cl)c(Cl)c1)OCCCC[C@@H](C)O2,x,x,1.0
COc1ccc(CN2CC3(CN(C(=O)Cc4ccncc4)C3)c3c([nH]c4cc(OC)ccc34)[C@@H]2CO)cc1,-64.9,x,-2.3
C[C@@H]1CCCCO[C@H](CN(C)C(=O)Nc2ccc3c(c2)OCO3)[C@@H](C)CN([C@@H](C)CO)C(=O)c2cc(NC(=O)Cc3ccccc3)ccc2O1,-65.7,x,0.2
C[C@@H]1CCCCO[C@H](CN(C)C(=O)Nc2ccccc2)[C@H](C)CN([C@@H](C)CO)C(=O)c2cc(NC(=O)Cc3ccccc3)ccc2O1,-59.0,0.1,-1.0
C[C@@H]1CN([C@H](C)CO)S(=O)(=O)c2ccc(-c3cncnc3)cc2O[C@H]1CN(C)C(=O)c1cccc(F)c1,2.3,0.0,0.6
CC(C)CC#Cc1cnc2c(c1)C(=O)N([C@H](C)CO)C[C@@H](C)[C@H](CN(C)C(=O)Nc1cc(F)ccc1F)O2,-83.2*,x,0.1
O=C(c1ccccc1F)N1CC(=O)N2[C@@H](CO)[C@H](c3ccc(-c4ccc(F)cc4)cc3)[C@@H]2C1,-1.4,x,-0.7
CCCNC(=O)C[C@@H]1CC[C@H]2[C@@H](COC[C@@H](O)CN2C(=O)Nc2ccc3c(c2)OCO3)O1,11.7,x,1.9
Cc1noc(C)c1NC(=O)Nc1ccc2c(c1)C(=O)N([C@H](C)CO)C[C@H](C)[C@@H](CN(C)C(=O)Nc1ccc(C(F)(F)F)cc1)OCCCC[C@H](C)O2,-76.7,0.0,-1.6
C[C@@H]1CN([C@@H](C)CO)C(=O)c2cc(NS(=O)(=O)c3ccccc3)ccc2O[C@@H]1CN(C)S(=O)(=O)c1ccccc1,-2.9,4.3,-0.5
C[C@@H]1CN([C@@H](C)CO)C(=O)c2cc(NC(=O)Nc3ccc(F)cc3)ccc2O[C@@H](C)CCCCO[C@H]1CN(C)Cc1ccc(Cl)c(Cl)c1,-68.3,0.1,-2.6
C[C@@H]1CN([C@@H](C)CO)C(=O)c2cc(NS(=O)(=O)c3ccccc3)ccc2O[C@@H]1CN(C)C,-3.8,0.8,0.3
CC(=O)c1ccc(NC(=O)CN(C)S(=O)(=O)c2ccccc2)cc1,x,-0.2,x
COc1ccc(S(=O)(=O)N(C)C[C@H]2OCCCC[C@H](C)Oc3ccc(NC(=O)Nc4cccc5ccccc45)cc3C(=O)N([C@H](C)CO)C[C@@H]2C)cc1,-20.8,0.0,-2.9
COc1ccc(NC(=O)Nc2ccc3c(c2)C(=O)N([C@H](C)CO)C[C@H](C)[C@H](CN(C)CC2CCCCC2)OCCCC[C@H](C)O3)cc1,u,x,-1.4
C[C@@H]1CCCCO[C@@H](CN(C)S(=O)(=O)c2ccc(Cl)cc2)[C@H](C)CN([C@H](C)CO)C(=O)c2cc(NC(=O)Nc3ccc(F)cc3)ccc2O1,-81.1*,x,-3.0
COc1ccc2c3c([nH]c2c1)[C@H](CO)N(C(=O)C1CCOCC1)CC31CCN(Cc2nccs2)CC1,-87.6*,x,0.6
C[C@H]1CN([C@@H](C)CO)C(=O)c2cc(NC(=O)Nc3ccc(C(F)(F)F)cc3)ccc2O[C@@H]1CN(C)C(=O)Nc1cccc2ccccc12,-95.2*,0.0,2.4
C[C@@H]1CCCCO[C@@H](CN(C)C(=O)Nc2ccc3c(c2)OCO3)[C@H](C)CN([C@@H](C)CO)C(=O)c2cc(NC(=O)Nc3ccc(F)cc3)ccc2O1,3.6,1.5,-0.5
C[C@H](CO)N1C[C@H](C)[C@H](CN(C)Cc2ccc(Oc3ccccc3)cc2)Oc2ccc(NC(=O)Nc3ccc(F)cc3)cc2CC1=O,-8.0,x,5.3
CCCC(=O)N1CC2(CN(C(=O)Nc3cccc(F)c3)C2)c2c(n(C)c3cc(OC)ccc23)[C@H]1CO,-82.4*,x,-1.6
C[C@@H]1CCCCO[C@@H](CN(C)S(=O)(=O)c2ccc(Cl)cc2)[C@@H](C)CN([C@H](C)CO)C(=O)c2cc(NC(=O)Nc3ccc(C(F)(F)F)cc3)ccc2O1,-85.6*,x,-2.8
C[C@@H]1CN([C@H](C)CO)C(=O)c2cc(NS(C)(=O)=O)ccc2O[C@@H](C)CCCCO[C@@H]1CN(C)Cc1ccc(Cl)c(Cl)c1,-88.0*,-3.7,-0.7
Cc1noc(C)c1NC(=O)Nc1ccc2c(c1)CC(=O)N([C@@H](C)CO)C[C@H](C)[C@H](CN(C)Cc1ccc(Cl)c(Cl)c1)O2,-7.6,0.9,2.0
C[C@@H]1CCCCO[C@H](CN(C)C(=O)Nc2ccc(C(F)(F)F)cc2)[C@@H](C)CN([C@H](C)CO)C(=O)c2cc(NC(=O)Cc3ccccc3)ccc2O1,-87.7*,0.1,-0.4
COc1ccc2c3c(n(C)c2c1)[C@H](CO)NCC31CCN(Cc2cc(-c3ccccc3)on2)CC1,-91.2*,x,-0.3
CO[C@H]1CN(C)C(=O)c2cc(NC(=O)c3ccno3)ccc2OC[C@H](C)NC[C@@H]1C,11.1,0.2,0.1
C[C@@H]1CN([C@@H](C)CO)C(=O)c2c(c3ccccc3n2C)-c2ccccc2CO[C@H]1CN(C)S(=O)(=O)c1ccc([N+](=O)[O-])cc1,-76.3,x,-1.2
CCC(=O)N1CCC2(CC1)CN(C(=O)Nc1ccc(F)cc1)[C@H](CO)c1c2c2ccc(OC)cc2n1C,-35.5,x,0.0

# High-throughput results (PubChem)
